Columns and labels:
Type in all cases: toxicity, cell-based
Fibroblast = assay: Multiplex assay against human fibroblast
Method in brief: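 Compound was added to live cells that had been stained at seeding with Hoechst33342, BioTracker Green Microtubule Cytoskeleton Dye, MitoTracker Red and Annexin V Alexa Fluor 680, and imaging followed on a CQ1 microscope at 37°C and 5% CO2. CellPathfinder machine-learning gating divided cells into Hoechst high-intensity objects or normal cells, normal cells into healthy, pyknosed or fragmented nuclei, and pyknosed cells into mitotic or apoptotic. Tubulin, mitochondrial-mass and membrane-permeability phenotypes are per cents of healthy-nucleus cells.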

HEK-293T = assay: Incucyte cell viability with HEK293T; settings: human, 10 µM, compound concentration 10 uM; note: filed as whole numbers so only -1 and 0 and 1 occur
U2OS = assay: Incucyte cell viability with U2OS; settings: human, 10 µM, compound concentration 10 uM; note: filed as whole numbers so only -1 and 0 and 1 occur
[1] = 12 h, 1 µM, compound concentration 1 uM, replicate 1
[2] = 12 h, 1 µM, compound concentration 1 uM, replicate 2
[3] = 12 h, 10 µM, compound concentration 10 uM, replicate 1
[4] = 12 h, 10 µM, compound concentration 10 uM, replicate 2
[5] = 24 h, 1 µM, compound concentration 1 uM, replicate 1
[6] = 24 h, 1 µM, compound concentration 1 uM, replicate 2
[7] = 24 h, 10 µM, compound concentration 10 uM, replicate 1
[8] = 24 h, 10 µM, compound concentration 10 uM, replicate 2
[9] = 48 h, 1 µM, compound concentration 1 uM, replicate 1
[10] = 48 h, 1 µM, compound concentration 1 uM, replicate 2
[11] = 48 h, 10 µM, compound concentration 10 uM, replicate 1
[12] = 48 h, 10 µM, compound concentration 10 uM, replicate 2
[13] = 0 h, replicate number 1, timepoint 0 hours
[14] = 12 h, replicate number 1, timepoint 12 hours
[15] = 18 h, replicate number 1, timepoint 18 hours
[16] = 24 h, replicate number 1, timepoint 24 hours

CC(Cc1ccc(O)c(O)c1)C(C)Cc1ccc(O)c(O)c1 (centres undefined) [NORDIHYDROGUAIARETIC ACID]
Population Apoptotic (%) (Fibroblast; [1]): 66% | Population Fragmented Nuclei (%) (Fibroblast; [1]): 19% | Population Healthy Nuclei (%) (Fibroblast; [1]): 50% | Population Hoechst High Intensity Objects (%) (Fibroblast; [1]): 5% | Population Membrane Permeable-Phenotype (%) (Fibroblast; [1]): 19% | Population Mitochondria Different-Phenotype (%) (Fibroblast; [1]): 4% | Population Mitotic Cells (%) (Fibroblast; [1]): 33% | Population Normal (%) (Fibroblast; [1]): 94% | Population Pyknosed Nuclei (%) (Fibroblast; [1]): 29% | Population Tubulin-Different-Phenotype (%) (Fibroblast; [1]): 19% | Total Cell Count (Fibroblast; [1]): 170 | Population Apoptotic (%) (Fibroblast; [2]): 0% | Population Fragmented Nuclei (%) (Fibroblast; [2]): 3% | Population Healthy Nuclei (%) (Fibroblast; [2]): 93% | Population Hoechst High Intensity Objects (%) (Fibroblast; [2]): 15% | Population Membrane Permeable-Phenotype (%) (Fibroblast; [2]): 0% | Population Mitochondria Different-Phenotype (%) (Fibroblast; [2]): 1% | Population Mitotic Cells (%) (Fibroblast; [2]): 100% | Population Normal (%) (Fibroblast; [2]): 84% | Population Pyknosed Nuclei (%) (Fibroblast; [2]): 3% | Population Tubulin-Different-Phenotype (%) (Fibroblast; [2]): 25% | Population Apoptotic (%) (Fibroblast; [3]): 87% | Population Fragmented Nuclei (%) (Fibroblast; [3]): 19% | Population Healthy Nuclei (%) (Fibroblast; [3]): 46% | Population Hoechst High Intensity Objects (%) (Fibroblast; [3]): 14% | Population Membrane Permeable-Phenotype (%) (Fibroblast; [3]): 18% | Population Mitochondria Different-Phenotype (%) (Fibroblast; [3]): 6% | Population Mitotic Cells (%) (Fibroblast; [3]): 12% | Population Normal (%) (Fibroblast; [3]): 85% | Population Pyknosed Nuclei (%) (Fibroblast; [3]): 33% | Population Tubulin-Different-Phenotype (%) (Fibroblast; [3]): 13% | Population Apoptotic (%) (Fibroblast; [4]): 0% | Population Fragmented Nuclei (%) (Fibroblast; [4]): 2% | Population Healthy Nuclei (%) (Fibroblast; [4]): 91% | Population Hoechst High Intensity Objects (%) (Fibroblast; [4]): 6% | Population Membrane Permeable-Phenotype (%) (Fibroblast; [4]): 2% | Population Mitochondria Different-Phenotype (%) (Fibroblast; [4]): 10% | Population Mitotic Cells (%) (Fibroblast; [4]): 100% | Population Normal (%) (Fibroblast; [4]): 93% | Population Pyknosed Nuclei (%) (Fibroblast; [4]): 5% | Population Tubulin-Different-Phenotype (%) (Fibroblast; [4]): 38% | Total Cell Count (Fibroblast; [4]): 70 | Population Apoptotic (%) (Fibroblast; [5]): 50% | Population Fragmented Nuclei (%) (Fibroblast; [5]): 20% | Population Healthy Nuclei (%) (Fibroblast; [5]): 63% | Population Hoechst High Intensity Objects (%) (Fibroblast; [5]): 6% | Population Membrane Permeable-Phenotype (%) (Fibroblast; [5]): 22% | Population Mitochondria Different-Phenotype (%) (Fibroblast; [5]): 3% | Population Mitotic Cells (%) (Fibroblast; [5]): 50% | Population Normal (%) (Fibroblast; [5]): 93% | Population Pyknosed Nuclei (%) (Fibroblast; [5]): 16% | Population Tubulin-Different-Phenotype (%) (Fibroblast; [5]): 25% | Total Cell Count (Fibroblast; [5]): 165 | Population Apoptotic (%) (Fibroblast; [6]): 0% | Population Fragmented Nuclei (%) (Fibroblast; [6]): 2% | Population Healthy Nuclei (%) (Fibroblast; [6]): 94% | Population Hoechst High Intensity Objects (%) (Fibroblast; [6]): 7% | Population Membrane Permeable-Phenotype (%) (Fibroblast; [6]): 0% | Population Mitochondria Different-Phenotype (%) (Fibroblast; [6]): 8% | Population Mitotic Cells (%) (Fibroblast; [6]): 100% | Population Normal (%) (Fibroblast; [6]): 92% | Population Pyknosed Nuclei (%) (Fibroblast; [6]): 2% | Population Tubulin-Different-Phenotype (%) (Fibroblast; [6]): 23% | Population Apoptotic (%) (Fibroblast; [7]): 87% | Population Fragmented Nuclei (%) (Fibroblast; [7]): 18% | Population Healthy Nuclei (%) (Fibroblast; [7]): 62% | Population Hoechst High Intensity Objects (%) (Fibroblast; [7]): 17% | Population Membrane Permeable-Phenotype (%) (Fibroblast; [7]): 7% | Population Mitochondria Different-Phenotype (%) (Fibroblast; [7]): 5% | Population Mitotic Cells (%) (Fibroblast; [7]): 12% | Population Normal (%) (Fibroblast; [7]): 82% | Population Pyknosed Nuclei (%) (Fibroblast; [7]): 19% | Population Tubulin-Different-Phenotype (%) (Fibroblast; [7]): 7% | Population Apoptotic (%) (Fibroblast; [8]): 16% | Population Fragmented Nuclei (%) (Fibroblast; [8]): 2% | Population Healthy Nuclei (%) (Fibroblast; [8]): 90% | Population Hoechst High Intensity Objects (%) (Fibroblast; [8]): 5% | Population Membrane Permeable-Phenotype (%) (Fibroblast; [8]): 1% | Population Mitochondria Different-Phenotype (%) (Fibroblast; [8]): 9% | Population Mitotic Cells (%) (Fibroblast; [8]): 83% | Population Normal (%) (Fibroblast; [8]): 94% | Population Pyknosed Nuclei (%) (Fibroblast; [8]): 7% | Population Tubulin-Different-Phenotype (%) (Fibroblast; [8]): 61% | Population Apoptotic (%) (Fibroblast; [9]): 60% | Population Fragmented Nuclei (%) (Fibroblast; [9]): 20% | Population Healthy Nuclei (%) (Fibroblast; [9]): 75% | Population Hoechst High Intensity Objects (%) (Fibroblast; [9]): 8% | Population Membrane Permeable-Phenotype (%) (Fibroblast; [9]): 25% | Population Mitochondria Different-Phenotype (%) (Fibroblast; [9]): 0% | Population Mitotic Cells (%) (Fibroblast; [9]): 40% | Population Normal (%) (Fibroblast; [9]): 91% | Population Pyknosed Nuclei (%) (Fibroblast; [9]): 3% | Population Tubulin-Different-Phenotype (%) (Fibroblast; [9]): 16% | Total Cell Count (Fibroblast; [9]): 162 | Population Apoptotic (%) (Fibroblast; [10]): 66% | Population Fragmented Nuclei (%) (Fibroblast; [10]): 25% | Population Healthy Nuclei (%) (Fibroblast; [10]): 70% | Population Hoechst High Intensity Objects (%) (Fibroblast; [10]): 20% | Population Membrane Permeable-Phenotype (%) (Fibroblast; [10]): 17% | Population Mitotic Cells (%) (Fibroblast; [10]): 33% | Population Normal (%) (Fibroblast; [10]): 80% | Population Pyknosed Nuclei (%) (Fibroblast; [10]): 4% | Population Tubulin-Different-Phenotype (%) (Fibroblast; [10]): 21% | Total Cell Count (Fibroblast; [10]): 90 | Population Apoptotic (%) (Fibroblast; [11]): 92% | Population Fragmented Nuclei (%) (Fibroblast; [11]): 33% | Population Healthy Nuclei (%) (Fibroblast; [11]): 52% | Population Hoechst High Intensity Objects (%) (Fibroblast; [11]): 15% | Population Membrane Permeable-Phenotype (%) (Fibroblast; [11]): 6% | Population Mitotic Cells (%) (Fibroblast; [11]): 7% | Population Normal (%) (Fibroblast; [11]): 84% | Population Pyknosed Nuclei (%) (Fibroblast; [11]): 14% | Population Tubulin-Different-Phenotype (%) (Fibroblast; [11]): 0% | Population Apoptotic (%) (Fibroblast; [12]): 100% | Population Fragmented Nuclei (%) (Fibroblast; [12]): 20% | Population Healthy Nuclei (%) (Fibroblast; [12]): 77% | Population Hoechst High Intensity Objects (%) (Fibroblast; [12]): 11% | Population Membrane Permeable-Phenotype (%) (Fibroblast; [12]): 9% | Population Mitochondria Different-Phenotype (%) (Fibroblast; [12]): 0% | Population Mitotic Cells (%) (Fibroblast; [12]): 0% | Population Normal (%) (Fibroblast; [12]): 88% | Population Pyknosed Nuclei (%) (Fibroblast; [12]): 1% | Population Tubulin-Different-Phenotype (%) (Fibroblast; [12]): 2% | Growth Rate (HEK-293T; [13]): 1 | Growth Rate (HEK-293T; 0 h, replicate number 2, timepoint 0 hours): 0 | Growth Rate (HEK-293T; 6 h, replicate number 1, timepoint 6 hours): 0 | Growth Rate (HEK-293T; [14]): 0 | Growth Rate (HEK-293T; [15]): 0 | Growth Rate (HEK-293T; [16]): 0 | Growth Rate (U2OS; [13]): 0 | Growth Rate (U2OS; 6 h, replicate number 2, timepoint 6 hours): 0 | Growth Rate (U2OS; [14]): 0 | Growth Rate (U2OS; [15]): 0 | Growth Rate (U2OS; [16]): 0

— ChEMBL document CHEMBL4689842, “EUbOPEN Chemogenomics Library wave 1” (2021)
